From ChEMBL document CHEMBL5058577, “EUbOPEN Chemogenomics Library 2 (Multiplex)” (2022)

System: HEK-293T
Experiment: Multiplex assay against HEK293T
Format: toxicity, cell-based
Conditions: human
Method in brief: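 Per cents of healthy-nucleus cells form the tubulin, mitochondrial-mass and membrane-permeability phenotype values. Live cells were stained at seeding with Hoechst33342, BioTracker Green Microtubule Cytoskeleton Dye, MitoTracker Red and Annexin V Alexa Fluor 680. After compound addition they were imaged on a CQ1 microscope at 37°C and 5% CO2, and CellPathfinder machine-learning gating split them into Hoechst high-intensity objects or normal cells, normal cells into healthy, pyknosed or fragmented nuclei, and pyknosed cells into mitotic or apoptotic.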

[1] = 12 h, 1 µM, compound concentration 1 uM, replicate 1
[2] = 12 h, 1 µM, compound concentration 1 uM, replicate 2
[3] = 12 h, 10 µM, compound concentration 10 uM, replicate 1
[4] = 12 h, 10 µM, compound concentration 10 uM, replicate 2
[5] = 24 h, 1 µM, compound concentration 1 uM, replicate 1
[6] = 24 h, 1 µM, compound concentration 1 uM, replicate 2
[7] = 24 h, 10 µM, compound concentration 10 uM, replicate 1
[8] = 24 h, 10 µM, compound concentration 10 uM, replicate 2
[9] = 48 h, 1 µM, compound concentration 1 uM, replicate 1
[10] = 48 h, 1 µM, compound concentration 1 uM, replicate 2
[11] = 48 h, 10 µM, compound concentration 10 uM, replicate 1
[12] = 48 h, 10 µM, compound concentration 10 uM, replicate 2

Structure (SMILES): COc1cc(OC2CCN(C(C)=O)CC2)ccc1C(=O)N1CCC(N2C(=O)OCc3ccccc32)CC1
- Population Apoptotic (%) [1]: 28%
- Population Fragmented Nuclei (%) [1]: 5%
- Population Healthy Nuclei (%) [1]: 83%
- Population Hoechst High Intensity Objects (%) [1]: 7%
- Population Membrane Permeable-Phenotype (%) [1]: 0%
- Population Mitochondria Different-Phenotype (%) [1]: 37%
- Population Mitotic Cells (%) [1]: 71%
- Population Normal (%) [1]: 92%
- Population Pyknosed Nuclei (%) [1]: 11%
- Population Tubulin-Different-Phenotype (%) [1]: 26%
- Total Cell Count [1]: 477
- Population Apoptotic (%) [2]: 48%
- Population Healthy Nuclei (%) [2]: 76%
- Population Mitochondria Different-Phenotype (%) [2]: 59%
- Population Mitotic Cells (%) [2]: 51%
- Population Pyknosed Nuclei (%) [2]: 18%
- Population Tubulin-Different-Phenotype (%) [2]: 21%
- Total Cell Count [2]: 381
- Population Apoptotic (%) [3]: 40%
- Population Fragmented Nuclei (%) [3]: 9%
- Population Healthy Nuclei (%) [3]: 77%
- Population Hoechst High Intensity Objects (%) [3]: 8%
- Population Membrane Permeable-Phenotype (%) [3]: 0%
- Population Mitochondria Different-Phenotype (%) [3]: 57%
- Population Mitotic Cells (%) [3]: 60%
- Population Normal (%) [3]: 91%
- Population Pyknosed Nuclei (%) [3]: 13%
- Population Tubulin-Different-Phenotype (%) [3]: 47%
- Total Cell Count [3]: 436
- Population Apoptotic (%) [4]: 67%
- Population Fragmented Nuclei (%) [4]: 4%
- Population Healthy Nuclei (%) [4]: 80%
- Population Hoechst High Intensity Objects (%) [4]: 6%
- Population Mitochondria Different-Phenotype (%) [4]: 77%
- Population Mitotic Cells (%) [4]: 32%
- Population Normal (%) [4]: 93%
- Population Pyknosed Nuclei (%) [4]: 14%
- Population Tubulin-Different-Phenotype (%) [4]: 40%
- Total Cell Count [4]: 316
- Population Apoptotic (%) [5]: 28%
- Population Fragmented Nuclei (%) [5]: 9%
- Population Healthy Nuclei (%) [5]: 78%
- Population Hoechst High Intensity Objects (%) [5]: 4%
- Population Membrane Permeable-Phenotype (%) [5]: 2%
- Population Mitochondria Different-Phenotype (%) [5]: 25%
- Population Mitotic Cells (%) [5]: 71%
- Population Normal (%) [5]: 95%
- Population Pyknosed Nuclei (%) [5]: 11%
- Population Tubulin-Different-Phenotype (%) [5]: 17%
- Total Cell Count [5]: 598
- Population Apoptotic (%) [6]: 48%
- Population Fragmented Nuclei (%) [6]: 7%
- Population Healthy Nuclei (%) [6]: 80%
- Population Hoechst High Intensity Objects (%) [6]: 6%
- Population Membrane Permeable-Phenotype (%) [6]: 0%
- Population Mitochondria Different-Phenotype (%) [6]: 40%
- Population Mitotic Cells (%) [6]: 51%
- Population Normal (%) [6]: 93%
- Population Pyknosed Nuclei (%) [6]: 12%
- Population Tubulin-Different-Phenotype (%) [6]: 15%
- Total Cell Count [6]: 491
- Population Apoptotic (%) [7]: 31%
- Population Fragmented Nuclei (%) [7]: 8%
- Population Healthy Nuclei (%) [7]: 78%
- Population Hoechst High Intensity Objects (%) [7]: 3%
- Population Membrane Permeable-Phenotype (%) [7]: 0%
- Population Mitochondria Different-Phenotype (%) [7]: 44%
- Population Mitotic Cells (%) [7]: 68%
- Population Normal (%) [7]: 96%
- Population Pyknosed Nuclei (%) [7]: 13%
- Population Tubulin-Different-Phenotype (%) [7]: 36%
- Total Cell Count [7]: 523
- Population Apoptotic (%) [8]: 49%
- Population Fragmented Nuclei (%) [8]: 7%
- Population Hoechst High Intensity Objects (%) [8]: 4%
- Population Mitochondria Different-Phenotype (%) [8]: 58%
- Population Mitotic Cells (%) [8]: 50%
- Population Normal (%) [8]: 95%
- Population Pyknosed Nuclei (%) [8]: 14%
- Population Tubulin-Different-Phenotype (%) [8]: 29%
- Total Cell Count [8]: 393
- Population Apoptotic (%) [9]: 20%
- Population Fragmented Nuclei (%) [9]: 13%
- Population Healthy Nuclei (%) [9]: 78%
- Population Hoechst High Intensity Objects (%) [9]: 3%
- Population Membrane Permeable-Phenotype (%) [9]: 1%
- Population Mitochondria Different-Phenotype (%) [9]: 19%
- Population Mitotic Cells (%) [9]: 79%
- Population Normal (%) [9]: 96%
- Population Pyknosed Nuclei (%) [9]: 8%
- Population Tubulin-Different-Phenotype (%) [9]: 13%
- Total Cell Count [9]: 902
- Population Apoptotic (%) [10]: 33%
- Population Fragmented Nuclei (%) [10]: 11%
- Population Healthy Nuclei (%) [10]: 80%
- Population Hoechst High Intensity Objects (%) [10]: 2%
- Population Mitochondria Different-Phenotype (%) [10]: 23%
- Population Mitotic Cells (%) [10]: 66%
- Population Normal (%) [10]: 97%
- Population Pyknosed Nuclei (%) [10]: 7%
- Population Tubulin-Different-Phenotype (%) [10]: 12%
- Total Cell Count [10]: 655
- Population Apoptotic (%) [11]: 36%
- Population Fragmented Nuclei (%) [11]: 13%
- Population Healthy Nuclei (%) [11]: 78%
- Population Hoechst High Intensity Objects (%) [11]: 4%
- Population Membrane Permeable-Phenotype (%) [11]: 0%
- Population Mitochondria Different-Phenotype (%) [11]: 30%
- Population Mitotic Cells (%) [11]: 63%
- Population Normal (%) [11]: 95%
- Population Pyknosed Nuclei (%) [11]: 8%
- Population Tubulin-Different-Phenotype (%) [11]: 21%
- Total Cell Count [11]: 813
- Population Fragmented Nuclei (%) [12]: 12%
- Population Healthy Nuclei (%) [12]: 80%
- Population Hoechst High Intensity Objects (%) [12]: 3%
- Population Mitochondria Different-Phenotype (%) [12]: 39%
- Population Normal (%) [12]: 96%
- Population Pyknosed Nuclei (%) [12]: 7%
- Population Tubulin-Different-Phenotype (%) [12]: 16%
- Total Cell Count [12]: 625
